# Source: PubChem BioAssay
# HSP90 refold inh = blocks HSP90-mediated luciferase refolding in reticulocyte lysate; inhibition, % at 5.6 µM; AID 1789; Rabbit reticulocyte lysate, luciferase refolding luminescence, 3 h; 0.91% of 290,000 active;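 active means inhibition above the screen-wide mean plus 3 SD, computed separately per campaign, cut at about 16% in these data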;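 further: 0% = DMSO wells and 100% = 60 µM geldanamycin wells; inhibitors lower the luminescence because luciferase stays unfolded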
# FLuc inhib CS = inhibits firefly luciferase, flagging false hits in luciferase inhibition screens; ATPLite firefly luciferase biochemical luminescence, 10 min; AID 1006; P08659; inhibition, % at 10 µM; 1.5% of 200,000 active;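 active means inhibition above about 50% when tested at 10 µM, limit read from the data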
# Target sequence (P08659 whole entry, looked up): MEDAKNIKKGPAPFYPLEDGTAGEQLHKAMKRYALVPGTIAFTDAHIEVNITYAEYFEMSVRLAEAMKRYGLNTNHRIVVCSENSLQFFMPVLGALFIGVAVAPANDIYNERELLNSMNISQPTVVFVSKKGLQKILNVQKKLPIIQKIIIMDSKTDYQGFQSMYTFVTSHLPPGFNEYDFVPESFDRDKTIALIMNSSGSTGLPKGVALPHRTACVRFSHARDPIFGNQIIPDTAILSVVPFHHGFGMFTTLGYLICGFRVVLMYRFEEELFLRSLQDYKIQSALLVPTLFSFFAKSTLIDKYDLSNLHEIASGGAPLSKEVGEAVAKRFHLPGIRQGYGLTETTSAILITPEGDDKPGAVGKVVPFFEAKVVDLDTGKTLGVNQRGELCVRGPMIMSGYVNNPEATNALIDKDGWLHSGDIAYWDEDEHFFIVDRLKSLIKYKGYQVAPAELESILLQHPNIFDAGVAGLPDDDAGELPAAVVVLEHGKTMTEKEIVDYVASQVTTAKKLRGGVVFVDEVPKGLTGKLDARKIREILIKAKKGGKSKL
# TRAIL sens C8 = caspase-8 TRAIL sensitization. 1% of 360,000 active. NB7+C8 cells + TRAIL, ATPlite viability luminescence. inhibition (viability loss, TRAIL sensitization), % at 10 µM;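 active means compounds causing at least 50% loss of cell viability in the single-dose screen, relative to plate controls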
# FLuc act counter = firefly luciferase counter-screen for stimulation assays. P08659. ATPlite luciferase biochemical, luminescence, 10 min; 0 = ATP-free wells, 1 = DMSO control. activation factor at 10 µM. 200,000 tested, under 10 active. AID 1027;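 active means luciferase activation factor, scaled between plate controls, of at least 2 with compound at 10 µM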
#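 Assay system: Luciferase/luciferin detection reagent, cell-free biochemical luciferase assay / Also added: ATP substrate / Schedule: 10 min at ambient temperature / Measured by: luminescence measurement of luciferase light output / Benchmarks: low control with PBS replacing ATP, high control enzyme plus ATP without compound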
# PPC-1+TRAIL kill = PPC-1 cancer cell killing with TRAIL present; PPC-1 cells + TRAIL, ATPLite viability luminescence; cell killing (% activity), % at 4 µM or 5 µM; 0.41% of 220,000 active;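 active means cell killing above 50% in the first pass at 4 µM, then a duplicate retest at 5 µM averaging 50% or more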;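 further: plate controls were cells with TRAIL plus DMSO for no effect and medium-only wells lacking cells for full effect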
# * = called active by the depositor; · = no result given. A selection: hits, their analogues and other compounds. The true share with any hit is near 2%.
SMILES,HSP90 refold inh,FLuc inhib CS,TRAIL sens C8,FLuc act counter,PPC-1+TRAIL kill
COC(=O)c1ccc(-c2nc3ccccc3[nH]2)cc1,9.9,91.2*,82.0*,0.1,36.2
O=C(N/N=C/c1cc(Br)ccc1O)c1ccccc1Cl,-6.4,7.8,56.1*,0.9,42.9
COc1ccc(Nc2nc(N)nc(CCl)n2)cc1,1.5,·,92.3*,·,29.7
COc1cc(CC(=O)Nc2c(-c3ccccc3)[nH][nH]c2=O)cc(OC)c1,·,·,-13.3,·,·
O=C(Nc1ccc(NC(=O)C2CC2)nc1)c1ccccn1,10.4,62.1*,40.1,0.4,2.2
Cc1ccc(/C(N)=N/OC(=O)c2ccc3ccccc3c2)cc1,-0.6,·,90.3*,·,·
O=C(OCc1ccccc1)/C(=C/c1ccccc1Cl)NC(=O)c1ccco1,9.3,·,0.5,·,·
COc1cccc(C(=O)N2CCC2(C)C(=O)O)c1 (stereo not drawn),·,·,-7.3,·,·
Cc1[nH]nc2nc(SCC(=O)NCCC3=CCCCC3)n(-c3ccc(Br)cc3)c(=N)c12,3.8,·,79.6*,·,·
O=C(c1ccncc1)N1CCN(S(=O)(=O)c2ccc3ccccc3c2)CC1,0.4,·,2.7,·,·
CN(C)CC(CCC(CN(C)C)C(=O)c1ccccc1)C(=O)c1ccccc1 (stereo not drawn),4.3,·,16.3,·,51.9*
COc1ccccc1NC(=O)C1=C(C)NC2=C(C(=O)CC(c3ccc(OC)c(OC)c3)C2)C1c1coc2ccccc2c1=O (stereo not drawn),16.2*,-4.9,-3.3,1,10.4
COc1ccc(C(=O)N=c2sc3ccccc3n2C)cc1,-3.9,69.1*,42.3,0.3,41.4
CCC(=O)c1ccc(OCC(=O)OCC(=O)N2CCCc3ccccc32)cc1,·,·,88.0*,·,·
CC(c1ccncn1)N(C)C(=O)c1ccc2oc(Cc3ccccc3)nc2c1 (stereo not drawn),-3.4,·,-10.3,·,·
CCCCN(C(C)=O)c1c(CC)nc2ccc(C(=O)Nc3cccc(OCC(=O)N(C)C)c3)cn12,·,·,-2.7,·,·
O=C(CCC(=O)N1CCCC1)Nc1ccc(Cl)c(Cl)c1,-2.9,·,-4.5,·,·
COc1ccccc1NC(=O)Nc1ccc2c(c1)nnn2C,-3.1,34.4,54.2*,0.7,39.8
COc1ccc(-c2cn3cc(C)ccc3n2)cc1Br,7.6,94.2*,75.3*,0.1,87.0*
CC(C)(C)OC(=O)N/N=C\c1cccnc1,0.4,77.6*,48.6,0.2,42.3
CCOC(=O)c1cccc(NC(=O)/C=C/c2ccc3c(c2)OCO3)c1,4.3,35.5,85.3*,0.6,33.4
COc1ccc(C(=O)N2CCCN(C)CC2)cc1S(=O)(=O)N1CCCc2ccccc21,-2.0,-8.7,-10.8,1.1,-1.0
CC(C)[C@H](NC(=O)N1CC(=O)Nc2ccccc21)C(=O)N[C@@H](C(=O)O)c1ccccc1,-4.4,·,-4.6,·,·
Cc1ccc(C(=O)NC2=NCCS2)cc1,11.6,·,·,·,-1.5
Cc1ccc(S(=O)(=O)NCCN2CCOCC2)c(C)c1C,0.3,-5.4,-4.4,1.1,10.4
SMILES,HSP90 refold inh,FLuc inhib CS,TRAIL sens C8,FLuc act counter,PPC-1+TRAIL kill
O=C(Cn1cnc2ccccc2c1=O)c1cccs1,-3.7,1.1,-1.1,1,9.5
Cc1ccc(-n2nc3ccc(N)cc3n2)cc1,-1.1,75.5*,49.2,0.2,25.7
O=C1OC(Nc2ncccn2)c2ccccc21 (stereo not drawn),0.8,-3.8,-21.3,1,1.2
COc1ccc(CCC(=O)N2CCCSC2=Nc2ccc(C(C)=O)cc2)cc1,4.1,4.1,-13.4,1,13.5
O=C(c1ccc(Cl)cc1)N1CCN(S(=O)(=O)/C=C/c2ccccc2)CC1,·,·,-2.5,·,·
O=C(NCc1ccccc1Br)c1cccs1,·,·,6.8,·,·
Cc1ccc(N=Nc2c(C)[nH]n(C(N)=S)c2=O)cc1C,-0.6,33.3,20.3,0.7,20.5
CCCc1cc(=O)[nH]c(SCC(=O)N2CCCCCC2)n1,·,·,1.2,·,·
C=CCn1c(C)cc(C(=O)CN2C(=O)c3ccccc3S2(=O)=O)c1C,·,·,82.6*,·,·
CN(C)CCCN(C(=O)c1ccc(S(=O)(=O)N2CCc3ccccc32)cc1)c1nc2ccc(Cl)cc2s1,16.3*,·,8.3,·,·
O=C1/C(=C/c2cccs2)COc2ccccc21,-7.5,71.1*,13.5,0.3,8.5
O=C1NC(=O)C(=Cc2ccccc2)N1,·,·,-5.1,·,·
O=S(=O)(c1ccc(Br)cc1)N1CCN(c2ccc3nnc(-c4ccccc4)n3n2)CC1,1.0,-6.0,50.9*,1.1,-6.7
COC(=O)N/N=C/c1ccc(Oc2ccccc2)cc1,-0.1,36.7,11.3,0.6,9.9
C/C(=N\NC(=O)c1ccc2ccccc2c1)c1cccs1,7.9,·,55.1*,·,·
O=C(CSCc1ccccc1)N=Nc1c(O)[nH]c2ccccc12,-7.5,-1.8,4.3,1,1.2
Cc1cc(NC(=O)CCS(=O)(=O)c2nc(-c3ccccc3)cc(C(F)(F)F)n2)no1,·,-2.0,-1.5,1,1.1
Cc1ccn2cc(-c3ccc(O)c(O)c3)nc2c1,15.2,·,76.4*,·,·
Cc1ccc(C(=O)Nc2ccc(Cl)cc2C)c(Cl)c1,1.9,75.7*,55.3*,0.2,43.5
O=C(COC(=O)c1cccnc1Cl)c1ccc(Cl)cc1Cl,-2.1,77.7*,-12.3,0.2,14.3
Cc1cccc(-c2cc3c(N=O)c4ccccc4c-3n[nH]2)c1,2.3,63.0*,48.7,0.4,40.9
Cc1ccc(OCC(=O)c2c[nH]c3ccccc23)c([N+](=O)[O-])n1,1.6,2.9,-2.1,1,22.8
CC(C)C[C@H](NC(=O)c1nc[nH]c1C(=O)NCCCCCNC(=O)OC(C)(C)C)C(=O)OC(C)(C)C,4.8,0.5,25.6,1,27.7
CC1=CN2C(=N)/C(=C/c3ccc(C)o3)C(=O)N=C2S1,-1.8,80.1*,53.5*,0.2,25.9
Cc1cc(-c2nc3ccccc3[nH]2)ccc1N,5.6,71.5*,43.5,0.3,39.6
SMILES,HSP90 refold inh,FLuc inhib CS,TRAIL sens C8,FLuc act counter,PPC-1+TRAIL kill
NC1=NN=C(c2ccc3c(c2)OCCO3)CS1,1.6,78.8*,47.2,0.2,22.9
Cc1cnc(CNC(=O)C2(C)CCCN2CC(C)C)cn1 (stereo not drawn),·,·,-7.6,·,·
N/C(=N\OC(=O)c1ccccc1Cl)c1ccncc1,-2.8,54.4*,20.8,0.5,19.4
O=C(COC(=O)c1ccc(S(=O)(=O)N2CCCC2)cc1)NCc1cccs1,1.7,-0.3,-9.0,1,-14.1
COc1ccc(/C(N)=N/OC(=O)c2ccc3c(c2)OCO3)cc1OC,-1.9,62.4*,81.6*,0.4,48.7
CCN1/C(=C/c2ccc3cccc(C)c3[n+]2CC)Sc2ccccc21,1.6,-4.0,61.2*,1,25.0
O=C(NCc1ccccn1)C1Nc2ccc(C(F)(F)F)cc2C2C=CCC12 (stereo not drawn),·,·,11.8,·,·
COc1ccccc1NCC(=O)N/N=C/c1c(O)ccc2ccccc12,-6.7,·,11.9,·,·
Cc1ccc(C(=O)Nc2nc3ccc(S(C)(=O)=O)cc3s2)s1,-1.1,65.3*,41.6,0.3,47.8
O=C(O)c1ccc(OCc2ccc(C(=O)O)o2)cc1,-1.1,·,-4.4,·,·
CCCCCCCCCCCCC/C=C/[C@@H](O)[C@@H](N)CO,·,·,71.2*,·,·
